The source made the active and inactive calls. The rule behind the calls is not given here.
How the values were obtained:
[1] = target: Sigma non-opioid intracellular receptor 1 (Cavia porcellus, UniProt Q60492); test: Displacement of [3H]-(+)-pentazocine from sigma1 receptor in guinea pig brain membranes incubated for 1 hr by liquid scintillation counting method; format: cell membranes, Membrane
Outline: (§1)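 Radioligand binding at σ1 and σ2 receptors, with [3H]DTG as the σ2 radioligand. Ki given as mean ± SD of at least two experiments run in triplicate.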

[2] = target: T1, Sigma intracellular receptor 2 (Homo sapiens, UniProt Q5BJF2); test: Displacement of [3H]-di-o-tolylguanidine from sigma2 receptor (unknown origin) incubated for 1 hr in presence of (+)SKF10047 by liquid scintillation counting method; outline: as §1
MCF7 [3] = test: Cytotoxicity against human MCF7 cells assessed as reduction in cell viability at 100 uM after 24 hrs by MTT assay relative to control; format: functional
MCF7 [4] = test: Cytotoxicity against human MCF7 cells assessed as reduction in cell viability after 24 hrs by MTT assay; format: functional, cell-based; conditions: MCF7, 24 h
Outline: (§2)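 MTT viability assay in Caco-2, MCF-7 and HFF-1 cells; top tested concentration 100 μM. IC50 given as mean ± SD of at least two experiments run in quadruplicate.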

[5] = target: Sigma non-opioid intracellular receptor 1 (Cavia porcellus) (UniProt Q60492); test: Displacement of [3H]-(+)-pentazocine from sigma1 receptor in guinea pig brain membranes at 10 uM incubated for 1 hr by liquid scintillation counting method relative to control; format: cell membranes; conditions: Membrane
[6] = target: T1, Sigma intracellular receptor 2; test: Displacement of [3H]-di-o-tolylguanidine from sigma2 receptor (unknown origin) at 10 uM incubated for 1 hr in presence of (+)SKF10047 by liquid scintillation counting method relative to control
[7] = Drug metabolism in Tris-HCl buffer assessed as amount of nitrite released at 100 uM and 37 degree C after 30 mins in presence of nitrate reductase and NADPH by Griess reagent based spectrophotometric analysis; format: physicochemical; conditions: 0.5 h
Outline: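 Test agents at 100 μM incubated in Tris-HCl buffer at 37 °C for 30 min; total nitrite measured with Griess reagent.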

HFF-1 [8] = test: Cytotoxicity against human HFF1 cells assessed as reduction in cell viability after 24 hrs by MTT assay; format: cell-based; conditions: HFF-1, 24 h; outline: as §2
Caco-2 [9] = test: Cytotoxicity against human Caco2 cells assessed as reduction in cell viability at 100 uM after 24 hrs by MTT assay relative to control; format: functional
Caco-2 [10] = test: Cytotoxicity against human Caco2 cells assessed as reduction in cell viability after 24 hrs by MTT assay; format: functional, cell-based; conditions: Caco-2, 24 h; outline: as §2
HFF-1 [11] = test: Cytotoxicity against human HFF1 cells assessed as reduction in cell viability at 100 uM after 24 hrs by MTT assay relative to control; format: cell-based; conditions: hff-1, 24 h
MCF7 [12] = test: Cytotoxicity against human MCF7 cells assessed as restoration of cell viability loss at IC50 after 24 hrs in presence of AC927 by MTT assay; format: functional, cell-based
Outline: (§3)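 MCF-7 cells given the test agent at its viability-reducing concentration together with 1 μM σ1 agonist (+)-pentazocine or 1 μM σ2 antagonist 1-phenethylpiperidine (AC927); viability read by MTT.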

MCF7 [13] = test: Cytotoxicity against human MCF7 cells assessed as restoration of cell viability loss at IC50 after 24 hrs in presence of PTZ by MTT assay; format: functional, cell-based; outline: as §3

Sequence of Sigma non-opioid intracellular receptor 1 (Q60492 whole entry): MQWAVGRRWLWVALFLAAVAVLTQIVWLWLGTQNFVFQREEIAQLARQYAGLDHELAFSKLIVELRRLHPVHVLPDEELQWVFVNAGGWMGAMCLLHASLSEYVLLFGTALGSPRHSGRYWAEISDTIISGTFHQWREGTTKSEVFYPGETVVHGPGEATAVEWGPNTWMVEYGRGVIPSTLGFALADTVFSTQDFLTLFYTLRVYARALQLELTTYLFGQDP
Sequence of Sigma non-opioid intracellular receptor 1 (Cavia porcellus) (Q60492 whole entry): as above
T1 sequence (Q5BJF2 whole entry): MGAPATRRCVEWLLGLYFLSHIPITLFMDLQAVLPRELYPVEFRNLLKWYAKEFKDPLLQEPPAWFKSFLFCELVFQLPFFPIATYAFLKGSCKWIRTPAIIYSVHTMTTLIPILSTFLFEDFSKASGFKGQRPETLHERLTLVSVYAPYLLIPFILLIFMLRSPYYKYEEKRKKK

| Compound | Ki [1] [nM] | Ki [2] [nM] | Activity (MCF7 [3]) [%] | IC50 (MCF7 [4]) [nM] | also measured |
| --- | --- | --- | --- | --- | --- |
| O=C(NCCCCCN1CCC(Cc2ccccc2)CC1)c1ccc(CO[N+](=O)[O-])cc1 | 93 | 70 |  |  |  |
| O=C(NCCCCN1CCC(Cc2ccccc2)CC1)c1ccc(CO)cc1 | 711 | 2600 | <50 | > 100000 |  |
| Cc1ccc(C(=O)O)cc1 [4-METHYLBENZOIC ACID] | > 10000 | > 10000 | <50 | > 100000 | inhibition [5]: < 50%; inhibition [6]: < 50% |
| O=C(NCCN1CCC(Cc2ccccc2)CC1)c1ccc(CO[N+](=O)[O-])cc1 | 89 | 2670 |  |  |  |
| O=C(NC1CCN(Cc2ccccc2)CC1)c1cccc(CO[N+](=O)[O-])c1 | 24 | 19 |  |  |  |
| O=C(Cc1cccc(CO[N+](=O)[O-])c1)NC1CCN(Cc2ccccc2)CC1 | 19 | 320 | <50 | > 100000 | Drug metabolism [7]: 1.3 µM; IC50 (HFF-1 [8]): > 100000 nM; Activity (Caco-2 [9]): <50%; IC50 (Caco-2 [10]): > 100000 nM; Activity (HFF-1 [11]): < 50% |
| O=C(NCCCN1CCC(Cc2ccccc2)CC1)c1ccc(CO[N+](=O)[O-])cc1 | 145 | 230 |  |  |  |
| O=C(NCCCCN1CCC(Cc2ccccc2)CC1)c1ccc(CO[N+](=O)[O-])cc1 | 250 | 89 |  | 26000 | Drug metabolism [7]: 13 µM; IC50 (HFF-1 [8]): > 100000 nM; Activity (MCF7 [12]): inactive; Activity (MCF7 [13]): inactive; IC50 (Caco-2 [10]): 28000 nM; Activity (HFF-1 [11]): < 50% |
| O=C(NCCCCCN1CCC(Cc2ccccc2)CC1)c1cccc(CO[N+](=O)[O-])c1 | 50 | 142 |  |  |  |
| Cc1ccc(C(=O)NCCCCN2CCC(Cc3ccccc3)CC2)cc1 | 62 | 127 | <50 | 87000 |  |
| O=C(O)c1ccc(CO)cc1 | > 10000 | > 10000 | <50 | > 100000 | inhibition [5]: < 50%; inhibition [6]: < 50% |
| C[C@@H]1CCO[C@H]2Cn3cc(C(=O)NCc4ccc(F)cc4F)c(=O)c(O)c3C(=O)N12 [DOLUTEGRAVIR] |  | 18 |  |  |  |
| O=C(O)c1ccc(CO[N+](=O)[O-])cc1 | > 10000 | > 10000 | <50 | > 100000 | inhibition [5]: < 50%; inhibition [6]: < 50% |
| O=C(Cc1ccc(CO[N+](=O)[O-])cc1)NC1CCN(Cc2ccccc2)CC1 | 170 | 2510 |  |  |  |
| O=C(NC1CCN(Cc2ccccc2)CC1)c1ccc(CO[N+](=O)[O-])cc1 | 22 | 270 | <50 | > 100000 | Drug metabolism [7]: 6.3 µM; IC50 (HFF-1 [8]): > 100000 nM; Activity (Caco-2 [9]): <50%; IC50 (Caco-2 [10]): > 100000 nM; Activity (HFF-1 [11]): < 50% |
| O=C(NCCCN1CCC(Cc2ccccc2)CC1)c1cccc(CO[N+](=O)[O-])c1 | 64 | 93 |  |  |  |
| O=C(NCCCCN1CCC(Cc2ccccc2)CC1)c1cccc(CO[N+](=O)[O-])c1 | 148 | 75 |  |  |  |
| COc1cccc2c1C(=O)c1c(O)c3c(c(O)c1C2=O)C[C@@](O)(C(=O)CO)C[C@@H]3O[C@H]1C[C@H](N)[C@H](O)[C@H](C)O1 [DOXORUBICIN] |  |  |  |  | IC50 (HFF-1 [8]): > 100000 nM; IC50 (Caco-2 [10]): 21000 nM; Activity (HFF-1 [11]): < 50% |
| O=C(NCCN1CCC(Cc2ccccc2)CC1)c1cccc(CO[N+](=O)[O-])c1 | 49 | 330 |  | 36000 | Drug metabolism [7]: 13 µM; IC50 (HFF-1 [8]): > 100000 nM; IC50 (Caco-2 [10]): 59000 nM; Activity (HFF-1 [11]): < 50% |

From ChEMBL document CHEMBL4613307, “Sigma Receptor Ligands Carrying a Nitric Oxide Donor Nitrate Moiety: Synthesis, In Silico, and Biological Evaluation” (ACS Med Chem Lett, 2020)
